Blank lines part the entries; values can stand above or below the molecule they belong to.
Experiments:
[1] = Solubility observations; assay type: physicochemical
[2] = target: T1, human Ero1α (Homo sapiens, UniProt Q96HE7, C104A/C131A/C166A); test: Amplex Red/Ero1α catalytic assay; assay type: biochemical
T1 sequence (Q96HE7 22-468 C104A/C131A/C166A): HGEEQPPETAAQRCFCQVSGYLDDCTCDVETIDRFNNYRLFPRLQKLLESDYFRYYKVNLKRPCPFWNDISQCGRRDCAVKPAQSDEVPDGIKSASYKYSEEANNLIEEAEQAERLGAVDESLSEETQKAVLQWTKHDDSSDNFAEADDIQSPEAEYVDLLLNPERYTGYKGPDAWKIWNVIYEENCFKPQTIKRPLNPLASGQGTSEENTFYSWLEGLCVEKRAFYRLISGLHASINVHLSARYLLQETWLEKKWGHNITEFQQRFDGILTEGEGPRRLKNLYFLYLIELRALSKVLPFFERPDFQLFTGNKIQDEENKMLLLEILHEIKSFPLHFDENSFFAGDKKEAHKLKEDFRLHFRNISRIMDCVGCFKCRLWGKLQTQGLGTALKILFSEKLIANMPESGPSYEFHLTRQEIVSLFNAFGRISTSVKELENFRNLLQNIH
How it was run: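 Hyperactive His-tagged human Ero1α (residues 22–468) expressed in E. coli BL21(DE3)RIL, Ni-NTA purified, oxidised with ferricyanide, monomeric gel-filtration fraction; 0.0625 mg/mL enzyme with HRP, 25 μM Amplex Red, human PDI (18–479) substrate 0.250–0.008 mg/mL, test compound 200–0.01 μM, 50 mM sodium phosphate pH 7.4; 30 min, 37 °C; fluorescence Ex 530/Em 590; two experiments in triplicate.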

[3] = system: U266 cells; test: Annexin V/propidium iodide double-staining assay; assay type: cell-based; conditions: 25 μM, 18 h
How it was run: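 U266 cells exposed to DMSO vehicle or 25 μM test compound for 18 h, then washed in ice-cold PBS and stained with Annexin V-FITC/PI in binding buffer for 15 min at 37 °C in the dark. Flow cytometry counted at least 10,000 cells per sample. Means ± SD from three independent experiments.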

[4] = system: normal PBMCs; test: Cell death in normal PBMCs; assay type: cell-based; conditions: data not shown
[5] = system: Ero1L; conditions: cited from earlier work
[6] = system: U266 cells; test: Western blot analysis of ER stress markers; assay type: cell-based; conditions: U266, 2, 4 and 8 h
How it was run: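 U266 lysates taken after 2, 4 and 8 h with DMSO or test compound, run on 8–10% SDS-PAGE and transferred to PVDF. Membranes blocked 1 h at room temperature in 5% milk/TBST, probed overnight at 4 °C for p-eIF2α, ATF4, ATF6 and β-actin, then HRP secondary for 1 h. Chemiluminescent detection; n=3 independent assays.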

SMILES: [N-]=[N+]=Nc1cccc(-c2ccc(/C=C3/C(=O)N(c4ccc(Cl)c(C(=O)O)c4)N=C3C(F)(F)F)o2)c1 [PB-10, (E)-5-(4-((5-(3-azidophenyl)furan-2-yl)methylene)-5-oxo-3-(trifluoromethyl)-4,5-dihydro-1H-pyrazol-1-yl)-2-chlorobenzoic acid]
Solubility [1]: comparable in solubility to EN460

SMILES: CC1=NN(c2ccc(C)cc2)C(=O)/C1=C/c1ccc(-c2ccc(C(=O)O)cc2)o1 [AN968]
Activity against Ero1L (derivative screen, Supplementary Fig. 2) [2]: marginally active

SMILES: O=C(O)c1cc(N2N=C(C(F)(F)F)/C(=C/c3ccc(-c4ccccc4)o3)C2=O)ccc1Cl [EN460]
Apoptosis (Annexin V positive cells) [3]: induces apoptosis
Cell death in normal PBMCs [4]: sufficient to induce cell death
Inhibition of the Ero1L enzyme [5]: low micromolar range
ATF4 level [6]: modest increase
full length ATF6 level [6]: reduced levels
p-eIF2α level [6]: robust increase
Solubility [1]: poor solubility
Reachable concentration in vitro ([1]; limited by poor solubility): ≤ 200 µM
Mode of Ero1L inhibition ([2]; increasing substrate PDI with different EN460 concentrations): competitive
Km ([2]; substrate PDI, with EN460): increased
Vmax ([2]; substrate PDI, with EN460): largely stated the same

Next, values leading:

Solubility in physiological buffers ([1]; e.g. PBS pH 7.4): less soluble
SMILES: [N-]=[N+]=Nc1ccc(-c2ccc(/C=C3/C(=O)N(c4ccc(Cl)c(C(=O)O)c4)N=C3C(F)(F)F)o2)cc1 [PB-11, (E)-5-(4-((5-(4-azidophenyl)furan-2-yl)methylene)-5-oxo-3-(trifluoromethyl)-4,5-dihydro-1H-pyrazol-1-yl)-2-chlorobenzoic acid]

Activity against Ero1L (derivative screen, Supplementary Fig. 2) [2]: inactive
SMILES: CC1=NN(c2ccccc2)C(=O)/C1=C/c1ccc(-c2cccc(Br)c2)o1 [AK968]

Reference: publication PMC6554731 (Bioorganic & medicinal chemistry, 2019)
